Source: article PMC6452895 (ChemMedChem, 2019)

What was measured:
SIRT3 = molecular target: T1, SIRT3 (Homo sapiens, UniProt Q9NTG7); assay: In vitro SIRT3 deacetylation inhibition, H3K9-Ac peptide substrate; format: biochemical; settings: read-out: SIRT3 Deacetylation IC50, with 15 min pre-incubation
T1 sequence (Q9NTG7 1-399): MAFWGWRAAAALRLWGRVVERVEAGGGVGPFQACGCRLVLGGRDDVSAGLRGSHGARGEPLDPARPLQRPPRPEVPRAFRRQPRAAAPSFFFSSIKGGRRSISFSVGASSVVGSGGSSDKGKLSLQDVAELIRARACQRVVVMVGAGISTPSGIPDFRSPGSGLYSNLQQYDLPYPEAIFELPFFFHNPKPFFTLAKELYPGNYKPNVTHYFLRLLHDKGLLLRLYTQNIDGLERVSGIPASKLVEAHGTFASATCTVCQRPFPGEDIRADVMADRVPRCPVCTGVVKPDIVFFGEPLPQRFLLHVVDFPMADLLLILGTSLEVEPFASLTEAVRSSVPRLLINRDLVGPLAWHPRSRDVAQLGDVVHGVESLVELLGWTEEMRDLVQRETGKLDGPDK
In short: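 The enzyme was pre-incubated with NAD and test compound for 15 min, then substrate was added to start the deacetylation reaction. IC50 was determined under these pre-incubation conditions.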

ASPC1 = assay: Growth inhibition; format: cell-based, human; settings: ASPC1, pancreatic cancer, K-Ras G12D
In short: (§1)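 Cancer cell lines were treated with test compound for growth inhibition. Each GI50 is the average of three independent experiments, each run in duplicate.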

HCT116 = assay: Growth inhibition; format: cell-based, human; settings: HCT116, colon cancer, K-Ras G13D
In short: as §1

NCI-H23 = assay: Growth inhibition; format: cell-based, human; settings: NCI-H23, lung cancer, K-Ras G12C
In short: as §1

MDA-MB-231 = assay: Growth inhibition; format: cell-based, human; settings: MDA-MB-231, breast cancer, K-Ras G13D
In short: as §1

HME1 = assay: Growth inhibition; format: cell-based, human; settings: HME1, normal mammary epithelial cells, K-Ras WT
In short: (§2)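 GI50 determined for growth of the test compound's target cells; values averaged across three independent experiments, each run in duplicate.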

MCF10A = assay: Growth inhibition; format: cell-based, human; settings: normal mammary epithelial cells, K-Ras WT
In short: as §2

CCCCCCCCCCCCCC(=S)NCCCCC(NC(=O)OCc1ccccc1)C(=O)Nc1ccccc1 (stereo not shown) [TM]
IC50 (SIRT3): > 50 µM | GI50 (ASPC1): 24 ± 5 µM | GI50 (HCT116): 19 ± 1 µM | GI50 (NCI-H23): 29 ± 6 µM | GI50 (MDA-MB-231): 13 ± 4 µM | GI50 (HME1): > 50 µM | GI50 (MCF10A): > 50 µM
